Compound activity: PubChem BioAssay, several laboratories
Sampled rows, rich in hits. Any-hit rate of the full collection: about 1.4%.
hK5 inh: kallikrein 5 (human) inhibition. AID 873. Q9Y337. 210,000 compounds, 0.59% hits. recombinant hK5, fluorogenic AMC substrate cleavage. inhibition, % at 5 µM;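 active means inhibition of 40% or more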;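 further: 0% = enzyme controls without compound and 100% = no-enzyme blanks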
FXIIa inh 1536: inhibitors of human coagulation factor XIIa. purified FXIIa, Boc-QGR-AMC fluorogenic substrate, 2 h. inhibition, % at 5 µM. 220,000 compounds, 0.3% hits; in the data active means inhibition above about 40%;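 further: 0% = enzyme with no compound and 100% = blank without enzyme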
Rce1 inhib: blocks yeast Ras-converting enzyme; yeast membranes, quenched prenylated peptide cleavage fluorescence; Q03530; 290,000 compounds, 0.27% hits; calls only;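 active means fall in fluorescence gain of 50% or more versus controls, with final raw signal at or below 3038400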;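 further: plate controls were neutral control wells for no effect and wells lacking membranes for full effect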
Thrombin inh: blocks human thrombin protease activity; alpha-thrombin, Boc-VPR-AMC fluorogenic substrate cleavage; inhibition, % at 5 µM; 220,000 compounds, 0.26% hits; AID 1046;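 active means inhibition at or above 40%; inactive means inhibition below 40%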;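 further: 0% = enzyme with no compound and 100% = wells without enzyme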
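signal = AMC fluorescence, 355/460 nm | material = human alpha-thrombin enzyme | control set = enzyme without compound as high, wells lacking enzyme as low | times = reaction at room temperature | read-out basis = percent inhibition scaled between no-compound controls and no-enzyme blanks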
FXIa inh: factor XIa (human) inhibition; P03951; purified FXIa, Boc-Glu-Ala-Arg-AMC fluorogenic substrate; inhibition, % at 5 µM; 220,000 compounds, 0.14% hits; AID 798;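 active means inhibition of at least 40%; inactive means inhibition below 40%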;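 further: fluorescence of freed AMC excited at 355 nm; 0% = enzyme without compound and 100% = no enzyme blank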
Fh CTSL1 inh: blocks F. hepatica cathepsin L1 in PFM18AAP counter-screen. recombinant F. hepatica cathepsin L1, Z-Leu-Arg-MCA fluorescence. inhibition, % at 5.96 µM. 300,000 compounds, 0.49% hits. AID 1906;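 active means inhibition above the mean of all tested compounds plus 3 SD, set per screening campaign, cut at about 17% in these data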;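 further: 0% = plate median of test compound wells and 100% = 1 µM Z-Phe-Ala-diazomethylketone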
* hit, by the source's call; i = inactive; . = no result shown; + = active, no number.

SMILES	hK5 inh	FXIIa inh 1536	Rce1 inhib	Thrombin inh	FXIa inh	Fh CTSL1 inh
CCOC(=O)N1CCN(C(=O)c2ccc3c(=O)n(Cc4ccc(OC)cc4)c(=S)[nH]c3c2)CC1	48.3*	18.0	.	14.5	13.8	2.0
CC1(C)C(=O)Nc2ccccc2N1C(=O)COC(=O)c1cc([N+](=O)[O-])ccc1N	48.3*	24.4	i	23.6	16.6	8.3
CC1Cc2ccccc2N1C(=O)C1CCCCN1S(=O)(=O)c1ccccc1 (stereo unspecified)	41.3*	30.7	i	31.5	13.5	1.0
Clc1ccc(-c2ccccc2)nn1	45.1*	5.4	i	-6.2	-8.6	0.1
Cc1ccc(Cl)cc1N1CCN(C(=O)COc2ccc(S(=O)(=O)NC(C)C)cc2)CC1	46.3*	22.3	i	20.0	16.8	-0.5
COCCNC(=O)c1nn(-c2cc(OC)cc(OC)c2)c(=O)c2ccccc12	66.3*	18.1	i	7.8	15.2	-0.3
CN(c1ccccc1)c1ccc(/C=N/NC(=O)CC#N)cc1	-20.5	4.6	+	-9.6	3.3	8.8
COC(=O)C(NC(=O)CN1C(=O)c2ccccc2C1=O)c1ccc(O)c(OC)c1 (stereo unspecified)	.	.	i	.	.	17.0*
Oc1ccc(N=Cc2ccc(-c3cccs3)s2)cc1	-34.5	8.8	i	-5.3	3.2	39.5*
O=C(COC(=O)C12CC3CC(CC(O)(C3)C1)C2)N1CCN(S(=O)(=O)c2ccc(Cl)cc2)CC1	-23.6	11.8	i	1.9	3.2	-6.4
CC1=C(C(=O)NCc2ccc(Cl)cc2)C2(CCC(C)CC2)OC1=O (stereo unspecified)	-1.1	10.0	i	-0.1	-3.7	2.4
COC(=O)C(Cc1ccccc1)OS(N)(=O)=O (stereo unspecified)	.	.	+	.	.	-3.7
CC(C)(C)c1nc2c(s1)CCc1onc(-c3ccc(Cl)cc3)c1-2	.	.	i	.	.	-1.7
CCOC(=O)COc1nc(N(C)C)nc(N(C)C)n1	-27.9	5.6	i	-3.5	-5.6	-0.9
O=C(Nc1cc(Cl)cc(Cl)c1)c1coc(=O)c(Br)c1	5.5	2.2	+	-2.0	6.3	1.9
COc1ccc(N(C(=O)c2ccco2)C(C(=O)NC2CCCCC2)c2cccs2)cc1OC (stereo unspecified)	-3.3	15.2	i	4.0	5.6	-0.4
O=C(C(Cl)Cl)N1CCN(Cc2ccc3c(c2)OCO3)CC1	.	.	i	.	.	-10.1
Cc1ccc(C(=O)C2=C(O)C(=O)N(Cc3ccco3)C2c2cccc(Br)c2)o1 (stereo unspecified)	.	.	i	.	.	18.1*
Cc1cc(CN2CCCCC2C(=O)Nc2ccc(Oc3cccnc3)cc2)oc1C (stereo unspecified)	.	.	i	.	.	-3.0
COCCNCC(=O)Nc1ccc(C)c(S(=O)(=O)N2CCCCC2)c1	-5.0	2.7	i	.	-2.6	-0.1
CCOc1cc(N2CCOCC2)c(OCC)cc1NC(=O)COC(=O)c1cc(C)cc(C)c1	-5.2	3.2	.	-11.6	-1.2	50.0*
O=C1NCCN1C(=O)c1ccco1	1.0	14.6	i	-5.4	5.6	20.7*
O=C(CN(Cc1ccco1)C(=O)Cn1nnc(-c2cccs2)n1)NCC1CCCO1 (stereo unspecified)	2.2	13.7	i	-2.5	-2.7	-3.2
CC(Oc1ccc(Cl)cc1)C(=O)N/N=C/c1ccsc1 (stereo unspecified)	-5.3	7.1	i	-3.1	6.5	2.7
Cc1ccc(OCc2nnc(SCC(=O)O)n2N)cc1	-23.5	44.6*	i	2.6	30.4	-1.5
SMILES	hK5 inh	FXIIa inh 1536	Rce1 inhib	Thrombin inh	FXIa inh	Fh CTSL1 inh
O=C(Nc1ccc(Cl)c(Cl)c1)C1CC(=O)N(c2ccc(Br)cc2)C1 (stereo unspecified)	28.9	19.2	i	49.1*	13.8	0.6
CCOC(=O)CSc1nnc(NC(=O)c2ccco2)s1	.	.	i	.	.	-0.6
COc1ccc(O)c(C(=O)c2cnc3c(c2)CN(C)C(=O)N3)c1	4.5	6.9	i	-1.1	-1.4	-3.3
CC1(C)C(=O)Nc2ccccc2N1C(=O)c1ccc([N+](=O)[O-])cc1	.	.	i	.	.	6.7
Cc1cc(C)n(-c2nnc(C)n2NS(=O)(=O)c2ccc(F)cc2)n1	3.7	71.5*	i	2.3	9.8	1.5
CSCCC(NC(=O)c1ccccc1Br)C(=O)NCC(c1ccco1)N1CCCCC1 (stereo unspecified)	.	.	i	.	.	20.9*
Cc1ccc(S(=O)(=O)N2CCCCC2)cc1NC(=O)COC(=O)Cc1cccc(C(F)(F)F)c1	-2.4	13.0	i	-1.7	9.7	-3.2
